We go through 15 molecules from ChEMBL document CHEMBL1165875, “Synthesis and evaluation of 9-benzylideneamino derivatives of homocamptothecin as potent inhibitors of DNA topoisomerase I” (Eur J Med Chem, 2010).

The structures appear in SMILES notation. Activity calls are given as the source filed them. No cut-off for these calls is given here.

The subject of one experiment is MDA-MB-435. Briefly: Cytotoxicity against human MDA-MB-435 cells after 3 days by MTT assay. It counts as functional, cell-based. Particulars: MDA-MB-435, 72 h. A digest of the protocol:
(§1)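 MTT read-out: formazan dissolved in DMSO, absorbance at 570 nm, compound-free wells as blanks. Survival expressed as percentage of untreated control wells.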
(Tetrazolium assays rely on reduction of a dye to a coloured formazan, in cell work by metabolically active cells.)

In another experiment the test system is LoVo. Briefly: Cytotoxicity against human LoVo cells after 3 days by MTT assay. To be noted: 72 h. It counts as functional, cell-based. The method, boiled down:
as §1

The test system of another experiment is A549. Description: Cytotoxicity against human A549 cells after 3 days by MTT assay. Format: functional, cell-based. To be noted: A549, 72 h. The method, boiled down: as §1
In experiment [1] the target is T1, Topoisomerase I (Bos taurus) (UniProt Q2HPH0).
T1 sequence (whole entry): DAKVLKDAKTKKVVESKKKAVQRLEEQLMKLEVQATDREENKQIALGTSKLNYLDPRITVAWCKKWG
Briefly: Inhibition of calf thymus DNA topoisomerase 1-mediated pBR322 DNA cleavage. The method, boiled down: (§2)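 Calf thymus Topo I with supercoiled pBR322 DNA in Topo I buffer with 0.1% BSA, 20 uL reactions. Reactions stopped with loading buffer (EDTA, glycerol, xylene cyanol FF, bromophenol blue). Products resolved on 0.8% agarose in TAE, 40 min at 120 V. Gel stained with ethidium bromide at room temperature and imaged under UV.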

Experiment [2] has as its target T1, Topoisomerase I (Bos taurus). Description: Inhibition of calf thymus DNA topoisomerase 1-mediated pBR322 DNA cleavage at 1 uM. A digest of the protocol:
as §2

Regarding `CC[C@]1(O)CC(=O)OCc2c1cc1n(c2=O)Cc2c-1nc1cccc(/N=C/c3ccc(Cl)cc3)c1c2C`, the IC50 (as a rule, the concentration that gives 50% inhibition) was determined as 11 nM in the experiment on MDA-MB-435, 1610 nM in the experiment on LoVo and 2550 nM in the experiment with A549.

Turning to `CC[C@]1(O)CC(=O)OCc2c1cc1n(c2=O)Cc2c-1nc1cccc(/N=C/c3ccc(Cl)cc3Cl)c1c2C`, the values for the half-maximal inhibitory concentration (IC50) with MDA-MB-435, in the experiment with LoVo and with A549 were 360 nM, 4190 nM and 3600 nM, respectively.

In the case of `CC[C@]1(O)CC(=O)OCc2c1cc1n(c2=O)Cc2c-1nc1cccc(/N=C/c3ccccc3OC)c1c2C`, the IC50 in the experiment on MDA-MB-435 amounted to 2.2 nM; in the experiment with LoVo it was 1930 nM; in the experiment on A549, 2280 nM. Moreover, the outcome in experiment [1] was Active.

With `CC[C@@]1(O)C(=O)OCc2c1cc1n(c2=O)Cc2cc3c(CN(C)C)c(O)ccc3nc2-1` [TOPOTECAN], the IC50 in the experiment on MDA-MB-435 was 79 nM; with LoVo, 1210 nM; in the experiment on A549, 1090 nM.

Take `CC[C@]1(O)CC(=O)OCc2c1cc1n(c2=O)Cc2c-1nc1cccc(/N=C/c3cccc(C)c3)c1c2C`: the IC50 came out at 16 nM with MDA-MB-435, 2600 nM in the experiment with LoVo and 2920 nM with A549.

Turning to `CC[C@]1(O)CC(=O)OCc2c1cc1n(c2=O)Cc2c-1nc1cccc(/N=C/c3ccc(C)cc3)c1c2C`, the IC50 in the experiment with MDA-MB-435 stood at 9.1 nM; with LoVo, 910 nM; in the experiment with A549, 2840 nM. Further, the outcome in experiment [1] was Active.

With `CC[C@]1(O)CC(=O)OCc2c1cc1n(c2=O)Cc2c-1nc1cccc(/N=C/c3cccc([N+](=O)[O-])c3)c1c2C`, the figures for the IC50 in the experiment with MDA-MB-435, in the experiment on LoVo and in the experiment on A549 were 14 nM, 1070 nM and 5440 nM, respectively.

As for `CC[C@]1(O)CC(=O)OCc2c1cc1n(c2=O)Cc2c-1nc1cccc(/N=C/c3ccc(N(C)C)cc3)c1c2C`, the IC50 with MDA-MB-435 came to 9.8 nM; with LoVo it was 3390 nM; in the experiment on A549, 3010 nM.

Turning to `CC[C@]1(O)CC(=O)OCc2c1cc1n(c2=O)Cc2c-1nc1cccc(NC(C)=O)c1c2C`, the figures for the half-inhibitory concentration (IC50) in the experiment with MDA-MB-435, in the experiment on LoVo and with A549 were 4320 nM, 190000 nM and 151000 nM, respectively.

Take `CC[C@]1(O)CC(=O)OCc2c1cc1n(c2=O)Cc2c-1nc1cccc(/N=C/c3cc(C)cc(C)c3)c1c2C`: the half-maximal inhibitory concentration (IC50) with MDA-MB-435 was determined as 1180 nM; in the experiment with LoVo, 5960 nM; in the experiment on A549 it was 5580 nM.

As to `CC[C@]1(O)CC(=O)OCc2c1cc1n(c2=O)Cc2c-1nc1cccc(/N=C/c3ccc(C(C)(C)C)cc3)c1c2C`, the 50% inhibitory concentration (IC50) worked out at 270 nM with MDA-MB-435, 4260 nM with LoVo and 4560 nM in the experiment on A549.

Take `CC[C@]1(O)CC(=O)OCc2c1cc1n(c2=O)Cc2c-1nc1cccc(N)c1c2C`: the concentration for half-maximal inhibition (IC50) with MDA-MB-435 came to 110 nM; in the experiment with LoVo it was 10300 nM; in the experiment on A549, 3550 nM. In addition, in experiment [1], the outcome was Active. Besides, the outcome in experiment [2] was inactive.

Regarding `CC[C@]1(O)CC(=O)OCc2c1cc1n(c2=O)Cc2c-1nc1cccc(/N=C/c3ccccc3C)c1c2C`, the concentration for half-maximal inhibition (IC50) with MDA-MB-435 turned out to be 3.9 nM; in the experiment on LoVo it was 1380 nM; with A549, 3290 nM. Further, the result in experiment [1] was Active.

With `CC[C@]1(O)CC(=O)OCc2c1cc1n(c2=O)Cc2c-1nc1cccc(/N=C/c3ccc(Br)cc3)c1c2C`, the IC50 in the experiment with MDA-MB-435 came to 18 nM; with LoVo it was 5800 nM; in the experiment with A549, 1870 nM.

For the molecule `CC[C@]1(O)CC(=O)OCc2c1cc1n(c2=O)Cc2c-1nc1cccc(/N=C/c3ccc(C)cc3C)c1c2C`, the concentration for half-maximal inhibition (IC50) with MDA-MB-435 was 720 nM; in the experiment on LoVo, 8620 nM; with A549, 2390 nM.
